From PubChem
An excerpt weighted towards active compounds, which were near 3.7% of everything screened.
KCNQ1 inh: inhibitors of human KCNQ1 channel, primary screen, cell-based, thallium flux, high-throughput | Potassium voltage-gated channel subfamily KQT member 1 (Homo sapiens), P51787 | CHO-K1 KCNQ1, FluxOR thallium flux fluorescence; stronger effect = higher value | B-score at 10 µM | hit rate 1.3% among 310,000 | AID 2642, 2010;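 active = compounds whose thallium flux B-score, printed positive for inhibition, exceeds three library SD while starting fluorescence stays within three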;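 note: channel opened by potassium depolarization with thallium stimulus after 20 min compound exposure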
KCNK3 block: human KCNK3 channel inhibitors, primary screen, CHO cells, FluxOR thallium flux, B-score | hit rate 0.84% among 340,000 | Potassium channel subfamily K member 3 (Homo sapiens), O14649 | B-score at 10 µM | FluxOR fluorescence; stronger effect = lower value | AID 602410, 2012;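 active = B-score under library mean minus 4 SD, starting fluorescence ratio at most library mean plus 5 SD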;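 note: more negative B-score means stronger inhibition of thallium flux through KCNK3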
Kir21 block: inhibitors of mouse Kir2.1 inward-rectifier potassium channel; hit rate 0.85% among 310,000; HEK293-Kir2.1, FluxOR thallium flux fluorescence; stronger effect = lower value; Inward rectifier potassium channel 2 (Mus musculus), P35561; B-score at 10 µM;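 active = fluorescence ratio B-score at or below minus 3 SD of library scores, with starting-brightness B-score within 2 SD, cut at about -4.2 in these data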;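 note: channel flux triggered by added potassium and thallium sulfate stimulus; B-score of peak minus minimum fluorescence over baseline after thallium stimulus; more negative B-score means stronger Kir2.1 block with less thallium influx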
Target sequence (P35561 whole entry, looked up): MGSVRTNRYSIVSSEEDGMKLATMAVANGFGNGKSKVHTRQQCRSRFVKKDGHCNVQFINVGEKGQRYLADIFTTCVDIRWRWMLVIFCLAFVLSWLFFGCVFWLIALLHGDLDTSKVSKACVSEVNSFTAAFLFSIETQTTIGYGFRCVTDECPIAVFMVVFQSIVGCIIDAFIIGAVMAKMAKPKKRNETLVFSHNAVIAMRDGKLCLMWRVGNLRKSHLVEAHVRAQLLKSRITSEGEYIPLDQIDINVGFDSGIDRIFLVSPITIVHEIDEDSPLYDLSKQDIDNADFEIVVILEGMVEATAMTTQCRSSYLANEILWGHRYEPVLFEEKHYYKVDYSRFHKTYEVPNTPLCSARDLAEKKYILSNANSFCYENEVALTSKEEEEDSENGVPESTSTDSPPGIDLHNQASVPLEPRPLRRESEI
hERG rescue: hERG rescue from dofetilide block, primary screen, cell-based, CHO-hERG, FluxOR thallium flux, dofetilide IC70 | hit rate 0.51% among 310,000 | activation (rescue from dofetilide block), less the hit threshold, % at 10 µM | dofetilide IC70 present | Voltage-gated inwardly rectifying potassium channel KCNH2 (Homo sapiens), Q12809;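 active = activation above the mean of controls blocked by dofetilide plus 5 SD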;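 note: thallium influx through hERG after potassium depolarization seen as dye fluorescence rise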
KCNQ1 pot: potentiators or activators of KCNQ1 channel, primary screen, cell-based, thallium flux, high-throughput | B-score at 10 µM | Potassium voltage-gated channel subfamily KQT member 1 (Homo sapiens), P51787 | hit rate 0.35% among 310,000 | CHO-K1 KCNQ1, thallium flux FluxOR fluorescence; stronger effect = higher value;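 active = fluorescence ratio B-score, a plate-corrected score, at least three library SD, with initial intensity B-score within 5 SD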
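Assay system: stable KCNQ1 CHO-K1 line; medium: assay buffer, equal DMSO in all wells; timing: 90 min dye loading and 20 min compound exposure, both at room temperature; technique: kinetic FluxOR thallium fluorescence, 10-s 1-Hz baseline, 110-s post-stimulus read; read-out basis: B score of baseline-normalized fluorescence ratio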
KCNK9 inh: KCNK9 potassium channel inhibitors, primary screen, HEK293 cells, thallium flux | AID 488922, 2010 | FluxOR thallium flux fluorescence; stronger effect = lower value | hit rate 1.2% among 310,000 | B-score at 10 µM;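 active = ratio B-score over 3 SD below the library mean, with starting fluorescence within 5 SD of its mean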;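 note: negative B-score means less thallium flux so channel inhibition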
Large screens that a line does not name were inactive.

CCC(C(=O)NCCN1CCOCC1)n1c2ccccc2c2nc(=O)cc(C)n21 (centres undefined)	none
Cc1ccc(O)c(NC(=S)NC(=O)Cc2ccc(Cl)cc2)c1	KCNQ1 pot 50
O=c1c(C=NCCN2CCNCC2)c(-c2ccccc2)[nH]n1-c1ccc([N+](=O)[O-])cc1	Kir21 block -5.44 (no result: KCNK3 block)
O=C(NCCO)/C(=C\c1ccco1)NC(=O)c1ccco1	none
COc1ccc(OC)c(NC(=S)N2CCN(C/C=C/c3ccccc3)CC2)c1	hERG rescue 49
CS(=O)(=O)N(CC(=O)N1CCOCC1)c1cccc([N+](=O)[O-])c1	none
CCOc1ccc(NC(=O)c2ccc(NC(=O)CSc3nc4ccccc4c(=O)[nH]3)cc2)cc1	hERG rescue 4.7
COc1ccccc1OCc1ccc(C(=O)N(C)c2ccccc2)o1	none
Cc1cc(C)c(S(=O)(=O)N2CCOCC2)c(C)c1N(C)S(=O)(=O)c1ccccc1	none
S=C(NCc1ccc2c(c1)OCO2)NC1CCN(Cc2ccccc2)CC1	Kir21 block -12.3
CC1Cc2ccccc2N1C(=S)NC(=O)c1ccc(Cl)cc1Cl (centres undefined)	hERG rescue 31.7, KCNQ1 pot 24
CCn1c(CCNC(=O)c2ccc(OC)cc2)nnc1SCc1ccc(Cl)c(Cl)c1	Kir21 block -6.5
O=C(CSc1nnnn1-c1cccc2c1CCCC2)N1CCCCC1	Kir21 block -4.33
C#CCNC(=O)C1=C[C@@H](C2CC2)C[C@@H](OCc2ccc(CO)cc2)O1	Kir21 block -6.55
CN1CCN(c2nnc(-c3ccccc3)c(-c3ccccc3)n2)CC1	none
COC(=O)c1sc(NC(=S)NC(=O)c2cccc(C)c2)nc1C	hERG rescue 6.2
Cn1c(=O)c2c(ncn2CCC(=O)N/N=C/c2ccccc2)n(C)c1=O	none
Cc1c(C#N)c(O)[nH]c(=O)c1N=Nc1ccc(Br)cc1C(=O)O	hERG rescue 4.6
Cc1cc(C)nc(NC(=NCCc2c[nH]c3ccccc23)NC(=O)Nc2ccc(Cl)c(Cl)c2)n1	none
CCOc1ccc(C2c3[nH]c4ccccc4c3CCN2CCCn2cccn2)cc1 (centres undefined)	KCNQ1 inh 6
O=C(Cc1ccccc1)NC1CCN(S(=O)(=O)c2ccc(C(=O)O)cc2)CC1	hERG rescue 6.1
CC(C)CCNC(=O)CN(C(=O)CCC(=O)Nc1ccccn1)c1ccc(F)c(Cl)c1	none
Cc1cc(NC(=O)COC(=O)c2nccnc2N)n(-c2ccccc2)n1	none
C/C(CC(C)(C)c1ccccc1)=N\NS(=O)(=O)c1ccccc1	none
O=c1[nH]c(-c2cccnc2)nc2sc(-c3ccccc3)cc12	hERG rescue 6.9
COC(=O)c1ccc(-c2nc(O)c3cnccn23)cc1	none
O=C(COc1ccc(S(=O)(=O)N2CCc3ccccc32)cc1Cl)NCc1ccccn1	Kir21 block -5.19
CC(SCC(=O)NC(C)C1CC2CCC1C2)C(=O)O (centres undefined)	none
Clc1ccc(C2Nc3cccc4cccc(c34)N2)cc1	none
CC(CCc1ccccc1)NS(=O)(=O)c1ccc(Cl)c(C(=O)O)c1 (centres undefined)	none
N#C/C(=C(/O)CSc1nnc(Cc2cccs2)n1C1CCCCC1)c1nc2ccccc2[nH]1	none
C=CCN(CC(=O)Nc1cccnc1)S(=O)(=O)c1ccc(Cl)cc1	none (no result: KCNQ1 inh, Kir21 block, hERG rescue, KCNQ1 pot, KCNK9 inh)
O=c1[nH]cnc2c1N=C(c1cccc([N+](=O)[O-])c1)CC(c1ccccc1)N2 (centres undefined)	none
CC(=O)C[C@H]1c2cc(C(F)(F)F)ccc2S(=O)(=O)N1C1CCCCC1	KCNQ1 pot 10
Cc1cc(Cl)ccc1NC(=O)CN(C)C1=NS(=O)(=O)c2ccccc21	none (no result: KCNQ1 inh, Kir21 block, hERG rescue, KCNQ1 pot, KCNK9 inh)
C=CCn1c2ccccc2c(=O)c2cc(C#Cc3ccccn3)ccc21	none (no result: KCNQ1 inh, Kir21 block, hERG rescue, KCNQ1 pot, KCNK9 inh)
O=C(O)Cc1cc(I)c(Oc2ccc(O)c(I)c2)c(I)c1	hERG rescue 9.9 (no result: KCNK3 block)
O=C(CSc1nc2ccccc2s1)N1c2ccccc2Sc2ccc(Cl)cc21	none
COC(c1ccccc1)c1c(-c2ccccc2)nn(C)c1Cl (centres undefined)	Kir21 block -4.8
CC1=NC(C(F)(F)F)(C(F)(F)F)C(C#N)=C(C)N1	none
